Screening data deposited in PubChem BioAssay by several laboratories.
SUMO Mot1 rescue: SUMOylation pathway inhibition by Mot1-301 growth rescue | growth rescue, % at 18.8 µM | 1% of 320,000 active | S. cerevisiae Mot1-301 growth rescue, ATP luminescence, 38.5C; percent above DMSO median, 100 means doubled;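 active = every valid replicate shows activation above 250% relative to neutral control wells; inactive = the rest, any valid replicate at or below 250%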;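 note: OY570 slx delta 5 strain wells were the positive control but not used for scaling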
Beta cell apopt: beta cell apoptosis inhibition. INS-1E cytokine-induced death, ATP luminescence, 48 h; percent of positive-control rescue, neutral wells zero. protection from apoptosis, % (no concentration beside the values). 0.8% of 300,000 active. AID 435005;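 active = Every replicate reaches about 75%, or at least half do and their mean reaches it too, limit read from the data; inconclusive = At least half of replicates reach the limit but their mean does not; inactive = Under half of replicates reach the limit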;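 note: 0% = cytokine-treated negative control wells and 100% = positive control rescue; higher means more ATP so stronger rescue from cytokine killing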
T cruzi repl: T. cruzi replication inhibition; T. cruzi beta-gal in NIH3T3, luminescence, 90 h; inhibition, % (no concentration beside the values); 1.4% of 300,000 active;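 active = mean inhibition across valid replicates above about 55%, limit read from the data; inconclusive = mean below that limit but half or more replicates reach it; inactive = mean below it, under half of replicates reach it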;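 note: signal also drops with host cell toxicity which is not excluded here; 0% = plate median of DMSO wells and 100% = zero luminescence signal; higher percent means less beta-gal luminescence so fewer parasites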
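compound dosing = single 50 nL compound addition per well in DMSO | material = NIH/3T3 host cells with β-galactosidase reporter T. cruzi | input = 5,000 host fibroblasts per well | timing = ≥90 h infection period, 3 h prior cell attachment | read-out basis = percent inhibition of parasite-derived β-gal signal | detection = GalScreen β-gal luminescence, detergent lysis, 60 min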
WT yeast gro inh: growth inhibition of WT yeast, mitochondrial fusion screen. mitochondrial fusion phenotypic screen, WT strain. inhibition, % at 10 µM. 2.1% of 190,000 active. AID 1362; in the data active = inhibition above about 58%; tested in S. cerevisiae
CSC inhib: blocks cancer stem cells; cancer stem cell-like cells viability, luminescence; inhibition, % at 7.5 µM; 1.1% of 300,000 active; in the data active = inhibition above about 75%; inconclusive = no clear call, values can overlap the other calls; tested in HMLE shEcad cells
Efflux pump inh: inhibitors of Candida antifungal efflux pumps expressed in yeast; inhibition, % at 10 µM; S. cerevisiae Candida pump triplex, Nile Red efflux; 0.44% of 330,000 active; AID 485275;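 active = plate passing quality check with inhibition over a set limit, or well fluorescence over plate mean plus 4 SD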;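 note: Nile Red retained in pooled yeast measured as flow cytometry median fluorescence; 0% = buffer negative control and 100% = Enniatin B positive control; higher means more Nile Red kept so more efflux inhibition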
Numbers without * were called inactive; i = inactive; ? = inconclusive; · = no result given. The list is not random: actives were taken first. Their share in the collection is about 4.8%.

SMILES	SUMO Mot1 rescue	Beta cell apopt	T cruzi repl	WT yeast gro inh	CSC inhib	Efflux pump inh
CC(Nc1nc(-c2ccccc2O)nc2ccccc12)c1ccccc1 (stereo unspecified)	0	8	24	·	59	0
COCCN(C(=O)Cc1cccs1)C(C(=O)NCc1ccc(OC)cc1)c1ccccc1 (stereo unspecified)	4	-6	8	99*	-5	0
O=[N+]([O-])c1ccc(-c2csc(Nc3ccccc3)[n+]2Cc2ccccc2)cc1	-15	11	43	16	24	0
COc1cccc(NC(=O)Nc2nc(-c3ccc(OC)c(OC)c3)cs2)c1	-13	17	26	·	104*	0
COc1cccc(Nc2nc(-c3sc(C)nc3C)cs2)c1	-22	-5	4	·	32	0
CCOc1ccc2nc(NC(=O)c3cccc(-c4cc5ccccc5oc4=O)c3)sc2c1	-12	81*	30	-23	41	0
COc1ccccc1N1CCN(c2ncnc3c2oc2ccccc23)CC1	219	34	-4	61*	45	0
Cc1nn(S(=O)(=O)c2cccc([N+](=O)[O-])c2)c(C)c1Br	-17	-3	49	-3	-19	0
COc1ccc(-c2nnc(NC(=O)c3ccc(S(=O)(=O)N4COCC4(C)C)cc3)o2)cc1	-22	·	62*	4	29	0
COc1ccc(S(=O)(=O)NC(C)C(=O)NCc2ccccn2)cc1OC (stereo unspecified)	1	-1	-5	·	-13	0
O=C(N/N=C\c1ccc(F)cc1)c1ccc(F)cc1	·	-1	1	-6	-7	0
Cc1ccccc1Nc1nc(-c2cccnc2)nc2ccccc12	34	19	59*	33	-2	0
Cc1ccccc1C(=O)Nc1ccccc1C(=O)N1CCC(C)CC1	-8	-2	-4	·	·	0
O=[N+]([O-])c1ccc(N/N=C/c2cn(-c3ccccc3)nc2-c2ccccc2)cc1	22	15	52	0	29	0
Cc1noc(/C=C/c2cccs2)c1S(=O)(=O)N1CCC(C(=O)NCCCN2CCCC(C)C2)CC1 (stereo unspecified)	0	0	24	-5	0	0
Nc1c(S(=O)(=O)c2cccs2)c2nc3ccccc3nc2n1/N=C/c1cccc(O)c1	-1	14	36	14	97*	0
Cc1noc(C)c1S(=O)(=O)N(CC(=O)NC1CCC(C)CC1)c1ccc(C(C)C)cc1 (stereo unspecified)	-1	6	39	·	14	0
c1ccc(-c2sc3ccccc3c2-c2ccc(OCCN3CCCCC3)cc2)cc1	0	-3	·	·	71	0
CC(=O)c1cnc2nc(SCc3ccc(Cl)cc3)nn2c1C	46	0	11	·	-12	0
CCOc1c(OC(C)=O)ccc(/C=C/c2ccc3cccc(OC(C)=O)c3n2)c1[N+](=O)[O-]	13	8	-8	65*	-6	0
CCn1c(/C=C/c2c[nH]c3ccccc23)nc2ccccc2c1=O	43	0	2	4	-12	0
O=C(Nc1ccncc1)Nc1cccc(Cl)c1Cl	3	11	66*	·	-2	0
COc1cccc(CC(NC(C)=O)C(=O)NC2CCN(C(=O)c3ccc(Cl)cc3)CC2)c1 (stereo unspecified)	·	·	-3	·	·	·
Cc1ccc(SCc2cc(=O)[nH]c(Nc3nc(C)c4ccc(C)cc4n3)n2)cc1	-25	·	25	13	·	0
Nc1cc(Cl)ccc1Oc1ccc2ccccc2c1	232	9	36	7	83*	0
SMILES	SUMO Mot1 rescue	Beta cell apopt	T cruzi repl	WT yeast gro inh	CSC inhib	Efflux pump inh
Cc1ccc(-c2nc3c(c(SCC(=O)N4CCOCC4)n2)Cc2c(CO)cnc(C)c2O3)cc1	-7	2	2	·	1	0
Cc1ccc([N+](=O)[O-])c(OCCN2CCCCCC2)c1	78	79*	-1	-1	-1	0
O=S(=O)(Nc1nc2ccccc2s1)c1cc(F)ccc1F	-12	2	7	·	1	0
CC(C)(C)OC(=O)N1CCC(Cc2cc(-c3cccnc3)no2)(C(=O)O)CC1	-5	-12	-19	·	7	·
O=C(c1ccc([N+](=O)[O-])s1)N1CCN(c2ccccc2)CC1	-14	43	69*	-9	4	0
Cc1c(C(=O)N2CCOCC2)sc(NC(=O)Cc2ccccc2)c1C#N	96	-1	-1	-21	-13	0
CC1(C)CC(NC(=O)Cc2ccccc2)CC(C)(C)N1	-18	-1	-11	·	-17	0
CCN(CC)S(=O)(=O)c1ccc(N2CCOCC2)c(NC(=O)c2ccc(=O)[nH]c2)c1	11	2	·	·	-1	0
O=C(CNC(=S)N(Cc1ccccc1)Cc1cccnc1)NC1CCCCC1	-8	2	64*	13	-10	0
CCOC(=O)c1ccc(Nc2ncnc3ccc(C)cc23)cc1	19	10	21	4	-4	0
Cc1cccc(N=Nc2ccc(O)c3ncccc23)c1	27	88*	51	65*	99*	-1
Cc1ccc(C)c(N2N=C(C(=O)OCc3nnc(-c4ccccc4)o3)CCC2=O)c1	11	-4	2	·	5	0
COc1ccc(CCn2nnnc2C(C(C)C)N2CCN(c3ncccn3)CC2)cc1OC (stereo unspecified)	-19	6	-4	62*	-8	0
CCOc1ccc(N2Cc3ccccc3C2)cc1	-14	5	8	·	10	0
N=c1ccn(Cc2ccc(Cl)cc2Cl)cc1	5	103*	19	15	2	0
CNc1oc(-c2ccccc2F)nc1S(=O)(=O)c1ccc(C)cc1	-6	·	-6	·	-1	0
Cc1cc(C)c2c(=O)n(CC(=O)Nc3ccc(Cl)cc3)sc2n1	-30	5	60*	·	?	0
COc1cc(OC)nc(Oc2ccccc2C(=O)Oc2ccc(Cl)cc2)n1	-16	4	-4	68*	2	0
Cc1cccc(N2CCN(c3ccc(N4C(=O)CCCC4=O)cc3[N+](=O)[O-])CC2C)c1 (stereo unspecified)	415*	·	0	12	15	0
O=C(Nc1ccc(-c2csc(Nc3cccc(C(F)(F)F)c3)n2)cc1)c1ccccc1	6	14	79*	·	136*	0
Cc1cccc(-c2oc(C)c(C)[n+]2[O-])c1	42	-12	-5	-1	2	0
Cc1ccc(C(C)C)cc1OCCCCN1CCCC1	320*	3	49	32	55	0
CCCC(C)C(=O)Nc1nc(C)c(-c2csc(Nc3ccc(Cl)cc3)n2)s1 (stereo unspecified)	18	100*	51	57	43	0
CCS(=O)(=O)N1Cc2ccccc2CC1C(=O)N(C)CC(=O)Nc1ccc(F)c(F)c1F (stereo unspecified)	i	0	-2	·	-18	0
N=C(N)c1ccc(OCCCCCOc2ccc(C(=N)N)cc2)cc1	123	22	15	76*	-13	0
O=C(NC(=S)Nc1cccc(Cl)c1N1CCCCC1)c1cccs1	2	12	17	44	99*	0
CC(C)SCc1nc2ccccc2[nH]1	82	-7	·	-2	5	0
